Source: ChEMBL document CHEMBL4145490, “((S)-3-Mercapto-2-methylpropanamido)acetic acid derivatives as metallo-β-lactamase inhibitors: Synthesis, kinetic and crystallographic studies” (Eur J Med Chem, 2018)
Blank lines part the entries; values can stand above or below the compound they belong to. Calls of active or inactive are those of the source. The calls are words filed in the database; no cut-off is given here.

Key:
[1] = Inhibition of bacterial NDM1 (1 to 270 residues) expressed in Escherichia coli Transetta (DE3) cells using FC-5 as substrate by fluorescence assay; design: species or system Bacteria
[2] = Inhibition of bacterial VIM2 (27 to 266 residues) expressed in Escherichia coli Transetta (DE3) cells using FC-5 as substrate by fluorescence assay; design: species or system Bacteria
[3] = test system: Escherichia coli; assay: Growth inhibition of Escherichia coli DH5alpha expressing Escherichia coli VIM2 after 16 to 20 hrs by CLSI broth microdilution method; type: organism-based, DH5[alpha]; details: in vivo
In short: (§1)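 MICs of meropenem against E. coli DH5α carrying a VIM-2-encoding plasmid, and against a control E. coli strain, with meropenem alone or combined with inhibitor at fixed 100, 200 or 500 µM. Fold change is the MIC shift relative to meropenem alone.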

[4] = species: Danio rerio; assay: Toxicity in FLK-1 promoter EGFP transgenic zebrafish embryos assessed as limited mobility at 20 uM incubated for 4 to 96 hrs post fertilization by fluorescence microscopic analysis; type: organism-based; details: in vivo
[5] = species: Danio rerio; assay: Toxicity in FLK-1 promoter EGFP transgenic zebrafish embryos assessed as effect on morphology at 20 uM incubated for 4 to 96 hrs post fertilization by fluorescence microscopic analysis; type: organism-based; details: in vivo
[6] = test system: Bacteria; assay: Reversible inhibition of bacterial VIM2 (27 to 266 residues) expressed in Escherichia coli Transetta (DE3) cells at 0.14 uM using FC-5 as substrate up to 500 secs by jump dilution assay
In short: (§2)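 Jump-dilution reversibility test. VIM-2 at 100-fold its activity-assay concentration was preincubated with inhibitor for 30 min at room temperature, then rapidly diluted 100-fold, and enzyme activity was followed.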

[7] = Inhibition of bacterial VIM2 (27 to 266 residues) expressed in Escherichia coli Transetta (DE3) cells using FC-5 as substrate in presence of 100 uM Zn2+ by fluorescence assay; design: species or system Bacteria
In short: (§3)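 VIM-2 inhibition determined as dose-inhibition curves, with the assay run at added Zn(II) of 0, 1 or 100 µM.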

[8] = test system: Escherichia coli; assay: Growth inhibition of Escherichia coli DH5alpha after 16 to 20 hrs by CLSI broth microdilution method; type: organism-based, DH5[alpha]; details: in vivo; in short: as §1
[9] = species: Danio rerio; assay: Toxicity in FLK-1 promoter EGFP transgenic zebrafish embryos assessed as death at 20 uM incubated for 4 to 96 hrs post fertilization by fluorescence microscopic analysis; type: organism-based; details: in vivo
[10] = Inhibition of bacterial VIM2 (27 to 266 residues) expressed in Escherichia coli Transetta (DE3) cells using FC-5 as substrate in presence of 1 uM Zn2+ by fluorescence assay; design: species or system Bacteria; in short: as §3
[11] = test system: Escherichia coli; assay: Potentiation of meropenem induced antibacterial activity against Escherichia coli DH5alpha by measuring meropenem MIC at 200 uM after 16 to 20 hrs by CLSI broth microdilution method (reference value: <0.25 microg/ml); type: functional; details: DH5[alpha]; in short: as §1
[12] = biological target: Metallo-beta-lactamase (Escherichia coli) (UniProt Q5U7L7); assay: Inhibition of Escherichia coli VIM2 expressed in Escherichia coli DH5alpha assessed as potentiation of meropenem induced antibacterial activity by measuring meropenem MIC at 200 uM after 16 to 20 hrs by CLSI broth microdilution method (reference value: 16 microg/ml); in short: as §1
[13] = biological target: Metallo-beta-lactamase (Escherichia coli) (UniProt Q5U7L7); assay: Inhibition of Escherichia coli VIM2 expressed in Escherichia coli DH5alpha assessed as potentiation of meropenem induced antibacterial activity by measuring meropenem MIC at 100 uM after 16 to 20 hrs by CLSI broth microdilution method (reference value: 16 microg/ml); in short: as §1
[14] = species: Danio rerio; assay: Toxicity in FLK-1 promoter EGFP transgenic zebrafish embryos assessed as effect on angiogenesis at 20 uM incubated for 4 to 96 hrs post fertilization by fluorescence microscopic analysis; type: organism-based; details: in vivo
[15] = test system: Escherichia coli; assay: Potentiation of meropenem induced antibacterial activity against Escherichia coli DH5alpha by measuring meropenem MIC at 100 uM after 16 to 20 hrs by CLSI broth microdilution method (reference value: <0.25 microg/ml); type: functional; details: DH5[alpha]; in short: as §1
[16] = test system: Escherichia coli; assay: Potentiation of meropenem induced antibacterial activity against Escherichia coli DH5alpha by measuring meropenem MIC at 500 uM after 16 to 20 hrs by CLSI broth microdilution method (reference value: <0.25 microg/ml); type: functional; details: DH5[alpha]; in short: as §1
[17] = biological target: Metallo-beta-lactamase (Escherichia coli) (UniProt Q5U7L7); assay: Inhibition of Escherichia coli VIM2 expressed in Escherichia coli DH5alpha assessed as potentiation of meropenem induced antibacterial activity by measuring meropenem MIC at 500 uM after 16 to 20 hrs by CLSI broth microdilution method (reference value: 16 microg/ml); in short: as §1
[18] = biological target: Metallo-beta-lactamase (Escherichia coli) (UniProt Q5U7L7); assay: Inhibition of Escherichia coli VIM2 expressed in Escherichia coli DH5alpha assessed as potentiation of meropenem induced antibacterial activity by measuring fold reduction of meropenem MIC after 16 to 20 hrs by CLSI broth microdilution method relative to control; in short: as §1
[19] = test system: HEK-293T; assay: Cytotoxicity against HEK293T cells assessed as reduction in cell viability at 50 uM after 72 hrs by MTT assay relative to control; type: cell-based; details: human
[20] = test system: Bacteria; assay: Reversible inhibition of bacterial VIM2 (27 to 266 residues) expressed in Escherichia coli Transetta (DE3) cells at 7.5 uM using FC-5 as substrate up to 500 secs by jump dilution assay; in short: as §2
[21] = Inhibition of N-terminal his-tagged bacterial VIM2 (27 to 266 residues) expressed in Escherichia coli BL21(DE3) pLyS cells; design: species or system Bacteria
[22] = Inhibition of N-terminal his-tagged bacterial NDM1 expressed in Escherichia coli BL21(DE3) pLyS cells; design: species or system Bacteria
[23] = test system: Bacteria; assay: Reversible inhibition of bacterial VIM2 (27 to 266 residues) expressed in Escherichia coli Transetta (DE3) cells at 0.77 uM using FC-5 as substrate up to 500 secs by jump dilution assay; in short: as §2

IC50 [1]: 73100 nM
pIC50 [1]: 4.14
IC50 [2]: 276 nM
pIC50 [2]: 6.56
SMILES: C[C@H](CS)C(=O)N[C@H](Cc1ccc(O)cc1)C(=O)O

IC50 [21]: 1060 nM
pIC50 [21]: 5.97
IC50 [22]: 24800 nM
pIC50 [22]: 4.61
SMILES: C[C@H](CS)C(=O)N[C@@H](Cc1c[nH]c2ccccc12)C(=O)O

IC50 [1]: 8770 nM
pIC50 [1]: 5.06
IC50 [2]: 39 nM
pIC50 [2]: 7.41
SMILES: C[C@H](CS)C(=O)N[C@H](C(=O)O)c1ccccc1

IC50 [1]: 11700 nM
pIC50 [1]: 4.93
IC50 [2]: 121 nM
pIC50 [2]: 6.92
SMILES: C[C@H](CS)C(=O)N[C@H](C(=O)O)c1ccc(F)cc1

IC50 [1]: 326000 nM
pIC50 [1]: 3.49
IC50 [2]: 490 nM
pIC50 [2]: 6.31
SMILES: C[C@H](CS)C(=O)N[C@@H](Cc1ccc(O)cc1)C(=O)O

IC50 [21]: 50 nM
pIC50 [21]: 7.26
IC50 [22]: 64800 nM
pIC50 [22]: 4.19
SMILES: C[C@H](CS)C(=O)N[C@H](Cc1c[nH]c2ccccc12)C(=O)O

IC50 [21]: 4550 nM
pIC50 [21]: 5.34
SMILES: C[C@H](CS)C(=O)N1CCC[C@@H]1C(=O)O [D-CAPTOPRIL]

IC50 [1]: 7000 nM
pIC50 [1]: 5.16
IC50 [2]: 121 nM
pIC50 [2]: 6.92
SMILES: C[C@H](CS)C(=O)N[C@H](Cc1ccccc1)C(=O)O

Continued, compound first:

SMILES: C[C@H](CS)C(=O)N[C@@H](Cc1ccccc1)C(=O)O
IC50 [1]: 233000 nM
pIC50 [1]: 3.63
IC50 [2]: 2850 nM
pIC50 [2]: 5.55

SMILES: C[C@H](CS)C(=O)N[C@@H](C(=O)O)c1ccc(O)cc1
MIC [3]: > 128 µg/mL
Activity [4]: Non-Toxic
Activity [5]: Non-Toxic
inhibition [6]: inactive
IC50 [7]: 12.3 nM
MIC [8]: > 128 µg/mL
Activity [9]: Non-Toxic
IC50 [10]: 14.8 nM
MIC [11]: < 0.25 µg/mL
MIC [12]: 8 µg/mL
MIC [13]: 8 µg/mL
Activity [14]: Non-Toxic
MIC [15]: < 0.25 µg/mL
MIC [16]: < 0.25 µg/mL
IC50 [1]: 3570 nM
pIC50 [1]: 5.45
IC50 [2]: 9.57 to 13.7 nM
pIC50 [2]: 7.86
MIC [17]: 4 µg/mL
fold change (FC) [18]: 2 to 4
Activity [19]: 8%

SMILES: C[C@H](CS)C(=O)N1CCC[C@H]1C(=O)O [CAPTOPRIL]
inhibition [20]: Active

SMILES: C[C@H](CS)C(=O)N[C@H](C(=O)O)c1ccc(O)cc1
MIC [3]: > 128 µg/mL
Activity [4]: Non-Toxic
Activity [5]: Non-Toxic
IC50 [7]: 66 nM
MIC [8]: > 128 µg/mL
Activity [9]: Non-Toxic
IC50 [10]: 72.9 nM
inhibition [23]: inactive
MIC [11]: < 0.25 µg/mL
MIC [12]: 16 µg/mL
MIC [13]: 16 µg/mL
Activity [14]: Non-Toxic
MIC [15]: < 0.25 µg/mL
MIC [16]: < 0.25 µg/mL
IC50 [1]: 24000 nM
pIC50 [1]: 4.62
IC50 [2]: 77 nM
pIC50 [2]: 7.11
MIC [17]: 8 µg/mL
fold change (FC) [18]: 2 to 4
Activity [19]: Non-Toxic

SMILES: C[C@H](CS)C(=O)N[C@@H](C(=O)O)c1ccccc1
IC50 [1]: 20500 nM
pIC50 [1]: 4.69
IC50 [2]: 57 nM
pIC50 [2]: 7.25

SMILES: C[C@H](CS)C(=O)N[C@@H](C(=O)O)c1ccc(F)cc1
IC50 [1]: 5590 nM
pIC50 [1]: 5.25
IC50 [2]: 55 nM
pIC50 [2]: 7.26
